Test results as given in ChEMBL document CHEMBL1255401, “Penicillin sulfone inhibitors of class D beta-lactamases” (Antimicrob Agents Chemother, 2010).

Columns and labels:
[1] = Activity of Beta-lactamase OXA-1 expressed in Escherichia coli BL21 (DE3)
Method in brief: (§1)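 OXA-1 from E. coli BL21(DE3) with pET 12a(+) blaOXA-1, IPTG-induced (0.2 mM), released with lysozyme/EDTA, purified by preparative isoelectric focusing. Continuous spectrophotometric hydrolysis assays of oxacillin, ampicillin, nitrocefin and cephaloridine at room temperature in 50 mM sodium phosphate with 20 mM bicarbonate, run in triplicate. Initial rates versus substrate concentration fitted to give kcat, Km and kcat/Km.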

[2] = Ratio of Kcat to Km for Beta-lactamase OXA-1 expressed in Escherichia coli BL21 (DE3); method in brief: as §1
[3] = Inhibition of Beta-lactamase OXA-10 expressed in Escherichia coli BL21 (DE3) by nitrocefin hydrolysis assay
Method in brief: (§2)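 Competition assay at room temperature in 50 mM sodium phosphate with 20 mM bicarbonate, run in triplicate. Enzyme at 11 nM, reporter substrate 50 μM nitrocefin, inhibitor at 4 μM to 9 mM depending on inhibitor and enzyme. Initial velocities taken immediately after mixing, 1/v plotted against [I] and fitted linearly. Ki obtained as y-intercept divided by slope.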

[4] = Inhibition of Beta-lactamase OXA-24/40 expressed in Escherichia coli BL21 (DE3) by nitrocefin hydrolysis assay; method in brief: as §2
[5] = Inhibition of Beta-lactamase OXA-14 expressed in Escherichia coli BL21 (DE3) by nitrocefin hydrolysis assay; method in brief: as §2
[6] = Inhibition of Beta-lactamase OXA-17 expressed in Escherichia coli BL21 (DE3) by nitrocefin hydrolysis assay; method in brief: as §2
[7] = Inhibition of Beta-lactamase OXA-1 expressed in Escherichia coli BL21 (DE3) by nitrocefin hydrolysis assay; method in brief: as §2
Escherichia coli = experiment: Antibacterial activity against Escherichia coli DH10B harboring RGN238 plasmid containing Beta-lactamase OXA-1 at 4 ug/ml in presence of increasing concentrations of piperacillin by broth agar dilution assay; assay type: functional
Method in brief: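 Lysogeny broth agar dilution MIC on E. coli DH10B carrying plasmid RGN238 with blaOXA-1. Piperacillin tested at increasing concentrations with the inhibitor held at a constant 4 μg/ml. Plates inoculated by Steers replicator with 10 μl of a diluted overnight culture containing 10^4 CFU.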

SMILES	Km [1] [µM]	kcat [1] [s⁻¹]	kcat/Km [2] [M⁻¹ s⁻¹]	Ki [3] [µM]	Ki [4] [µM]	Ki [5] [µM]	Ki [6] [µM]	Ki [7] [µM]	MIC (Escherichia coli) [µg/mL]
Cc1onc(-c2ccccc2)c1C(=O)N[C@@H]1C(=O)N2[C@@H]1SC(C)(C)[C@@H]2C(=O)O	31	577	1.9e+07	–	–	–	–	–	–
C[C@]1(COC(=O)Cc2ccc(O)c(O)c2)[C@H](C(=O)O)N2C(=O)/C(=C/c3ccccn3)[C@H]2S1(=O)=O	–	–	–	8	0.65	1.4	0.2	0.7	128
C[C@]1(Cn2ccnn2)[C@H](C(=O)O)N2C(=O)C[C@H]2S1(=O)=O [TAZOBACTAM]	–	–	–	170	271	30	40	585	512
O=C(O)[C@H]1/C(=C/CO)O[C@@H]2CC(=O)N21 [CLAVULANIC ACID]	–	–	–	104	51	19	45	195	–
O=C(Cc1cccs1)N[C@@H]1C(=O)N2C(C(=O)[O-])=C(C[n+]3ccccc3)CS[C@H]12	80	16	210000	–	–	–	–	–	–
CC(=O)OC[C@@]1(C)[C@H](C(=O)O)N2C(=O)/C(=C/c3ccccn3)[C@H]2S1(=O)=O	–	–	–	17	2.4	4	0.87	1.4	–
CC1(C)S[C@@H]2[C@H](NC(=O)[C@H](N)c3ccccc3)C(=O)N2[C@H]1C(=O)O	64	357	6e+06	–	–	–	–	–	–
O=C(Cc1cccs1)N[C@@H]1C(=O)N2C(C(=O)O)=C(/C=C/c3ccc([N+](=O)[O-])cc3[N+](=O)[O-])CS[C@H]12	9	94	1e+07	–	–	–	–	–	–
